ChEMBL document CHEMBL3994650, “New 1,4-dihydro[1,8]naphthyridine derivatives as DNA gyrase inhibitors” (Bioorg Med Chem Lett, 2017)
Values after ≈ are worked out from the molar mass of the structure shown. Active and inactive are the calls of the source. The calls are words filed in the database; no cut-off is given here.

Key:
[1] = Selectivity index, ratio of IC50 for mouse NIH/3T3 cells to MIC90 for Pseudomonas aeruginosa ATCC 27853; type: toxicity; conditions: read-out: Selectivity Index
[2] = tested on: Salmonella typhimurium; assay: Mutagenicity in Salmonella typhimurium TA98 assessed as increase in revertant colonies at 2.5 mg/ml in presence of Sprague-Dawley rat liver S9 fraction by Ames test relative to basal level; type: toxicity; conditions: salmonella enterica subsp. enterica serovar typhimurium
Method in brief: (§1)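 Ames microplate format assay with strains TA98 and TA100, run with and without S9. Positive wells were counted per condition. The run was valid if positive controls gave more than 25 positive wells and negative controls fewer than 8.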

[3] = tested on: Salmonella typhimurium; assay: Mutagenicity in Salmonella typhimurium TA100 assessed as increase in revertant colonies at 0.625 mg/ml in presence of Sprague-Dawley rat liver S9 fraction by Ames test relative to basal level; type: toxicity; conditions: salmonella enterica subsp. enterica serovar typhimurium; method in brief: as §1
[4] = tested on: Salmonella typhimurium; assay: Mutagenicity in Salmonella typhimurium TA100 assessed as increase in revertant colonies at 0.156 mg/ml in presence of Sprague-Dawley rat liver S9 fraction by Ames test relative to basal level; type: toxicity; conditions: salmonella enterica subsp. enterica serovar typhimurium; method in brief: as §1
[5] = tested on: Salmonella typhimurium; assay: Mutagenicity in Salmonella typhimurium TA100 assessed as increase in revertant colonies at 1.25 mg/ml in presence of Sprague-Dawley rat liver S9 fraction by Ames test relative to basal level; type: toxicity; conditions: salmonella enterica subsp. enterica serovar typhimurium; method in brief: as §1
[6] = tested on: Salmonella typhimurium; assay: Mutagenicity in Salmonella typhimurium TA98 assessed as increase in revertant colonies at 1.25 mg/ml in presence of Sprague-Dawley rat liver S9 fraction by Ames test relative to basal level; type: toxicity; conditions: salmonella enterica subsp. enterica serovar typhimurium; method in brief: as §1
[7] = tested on: Enterococcus faecalis; assay: Antibacterial activity against Enterococcus faecalis ATCC 51299 incubated after 24 hrs by resazurin dye based broth microdilution assay; type: functional; conditions: ATCC 51299, 24 h
[8] = tested on: Salmonella typhimurium; assay: Mutagenicity in Salmonella typhimurium TA100 assessed as increase in revertant colonies at 0.3125 mg/ml in presence of Sprague-Dawley rat liver S9 fraction by Ames test relative to basal level; type: toxicity; conditions: salmonella enterica subsp. enterica serovar typhimurium; method in brief: as §1
[9] = tested on: Staphylococcus aureus; assay: Antibacterial activity against Staphylococcus aureus ATCC 25923 assessed as decrease in ATP level at […] ug/ml after 24 hrs by BacTiter-Glo reagent based bioluminescence assay; type: functional
[10] = Selectivity index, ratio of IC50 for mouse NIH/3T3 cells to MIC90 for Klebsiella pneumoniae ATCC 700603; type: toxicity; conditions: read-out: Selectivity Index
[11] = tested on: Salmonella typhimurium; assay: Mutagenicity in Salmonella typhimurium TA98 assessed as increase in revertant colonies at 5 mg/ml in presence of Sprague-Dawley rat liver S9 fraction by Ames test relative to basal level; type: toxicity; conditions: salmonella enterica subsp. enterica serovar typhimurium; method in brief: as §1
[12] = tested on: Salmonella typhimurium; assay: Mutagenicity in Salmonella typhimurium TA100 assessed as increase in revertant colonies at 5 mg/ml in presence of Sprague-Dawley rat liver S9 fraction by Ames test relative to basal level; type: toxicity; conditions: salmonella enterica subsp. enterica serovar typhimurium; method in brief: as §1
[13] = Selectivity index, ratio of IC50 for mouse NIH/3T3 cells to MIC90 for Listeria monocytogenes ATCC 7644; type: toxicity; conditions: read-out: Selectivity Index
[14] = tested on: Listeria monocytogenes; assay: Antibacterial activity against Listeria monocytogenes ATCC 7644 incubated after 24 hrs by resazurin dye based broth microdilution assay; type: functional; conditions: ATCC 7644, 24 h
[15] = tested on: Salmonella typhimurium; assay: Mutagenicity in Salmonella typhimurium TA100 assessed as increase in revertant colonies at 2.5 mg/ml in absence of Sprague-Dawley rat liver S9 fraction by Ames test relative to basal level; type: toxicity; conditions: salmonella enterica subsp. enterica serovar typhimurium; method in brief: as §1
[16] = tested on: Enterococcus faecalis; assay: Antibacterial activity against Enterococcus faecalis ATCC 29212 incubated after 24 hrs by resazurin dye based broth microdilution assay; type: functional; conditions: ATCC 29212, 24 h
[17] = tested on: Escherichia coli; assay: Antibacterial activity against Escherichia coli ATCC 25922 incubated after 24 hrs by resazurin dye based broth microdilution assay; type: functional; conditions: ATCC 25922, 24 h
[18] = tested on: Salmonella typhimurium; assay: Mutagenicity in Salmonella typhimurium TA100 assessed as increase in revertant colonies at 5 mg/ml in absence of Sprague-Dawley rat liver S9 fraction by Ames test relative to basal level; type: toxicity; conditions: salmonella enterica subsp. enterica serovar typhimurium; method in brief: as §1
[19] = tested on: Staphylococcus aureus; assay: Antibacterial activity against Staphylococcus aureus ATCC 25923 incubated after 24 hrs by resazurin dye based broth microdilution assay; type: functional; conditions: ATCC 25923, 24 h
[20] = tested on: Salmonella typhimurium; assay: Mutagenicity in Salmonella typhimurium TA100 assessed as increase in revertant colonies at 0.625 mg/ml in absence of Sprague-Dawley rat liver S9 fraction by Ames test relative to basal level; type: toxicity; conditions: salmonella enterica subsp. enterica serovar typhimurium; method in brief: as §1
[21] = tested on: Salmonella typhimurium; assay: Mutagenicity in Salmonella typhimurium TA100 assessed as increase in revertant colonies at 1.25 mg/ml in absence of Sprague-Dawley rat liver S9 fraction by Ames test relative to basal level; type: toxicity; conditions: salmonella enterica subsp. enterica serovar typhimurium; method in brief: as §1
[22] = tested on: Salmonella typhimurium; assay: Mutagenicity in Salmonella typhimurium TA98 assessed as increase in revertant colonies at 0.3125 mg/ml in absence of Sprague-Dawley rat liver S9 fraction by Ames test relative to basal level; type: toxicity; conditions: salmonella enterica subsp. enterica serovar typhimurium; method in brief: as §1
[23] = tested on: Escherichia coli; assay: Antibacterial activity against Escherichia coli ATCC 35218 incubated after 24 hrs by resazurin dye based broth microdilution assay; type: functional; conditions: ATCC 35218, 24 h
[24] = tested on: NIH3T3; assay: Cytotoxicity against mouse NIH/3T3 cells assessed as reduction in cell proliferation after 24 hrs by MTT assay; type: cell-based; conditions: NIH3T3, 24 h
[25] = tested on: Escherichia coli ATCC 25922; assay: Inhibition of Escherichia coli DNA gyrase assessed as inhibition of enzyme-mediated supercoiling of relaxed pHOT1 DNA substrate after 30 mins by gel electrophoresis method
Method in brief: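 E. coli DNA gyrase (1 U) was incubated with relaxed pHOT1 DNA substrate (0.25 µg) for 30 min at 37 °C. Compounds were tested at 15.6, 7.8, 3.9 and 1.95 µg/L. Controls were supercoiled DNA, relaxed DNA, relaxed DNA plus gyrase, and 1% DMSO. Supercoiling was read by agarose gel electrophoresis.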

[26] = tested on: Salmonella typhimurium; assay: Mutagenicity in Salmonella typhimurium TA100 assessed as increase in revertant colonies at 0.156 mg/ml in absence of Sprague-Dawley rat liver S9 fraction by Ames test relative to basal level; type: toxicity; conditions: salmonella enterica subsp. enterica serovar typhimurium; method in brief: as §1
[27] = tested on: Pseudomonas aeruginosa; assay: Antibacterial activity against Pseudomonas aeruginosa ATCC 27853 incubated after 24 hrs by resazurin dye based broth microdilution assay; type: functional; conditions: ATCC 27853, 24 h
[28] = tested on: Salmonella typhimurium; assay: Mutagenicity in Salmonella typhimurium TA98 assessed as increase in revertant colonies at 0.156 mg/ml in absence of Sprague-Dawley rat liver S9 fraction by Ames test relative to basal level; type: toxicity; conditions: salmonella enterica subsp. enterica serovar typhimurium; method in brief: as §1
[29] = tested on: Salmonella typhimurium; assay: Mutagenicity in Salmonella typhimurium TA98 assessed as increase in revertant colonies at 2.5 mg/ml in absence of Sprague-Dawley rat liver S9 fraction by Ames test relative to basal level; type: toxicity; conditions: salmonella enterica subsp. enterica serovar typhimurium; method in brief: as §1
[30] = tested on: Salmonella typhimurium; assay: Mutagenicity in Salmonella typhimurium TA98 assessed as increase in revertant colonies at 0.156 mg/ml in presence of Sprague-Dawley rat liver S9 fraction by Ames test relative to basal level; type: toxicity; conditions: salmonella enterica subsp. enterica serovar typhimurium; method in brief: as §1
[31] = tested on: Klebsiella pneumoniae; assay: Antibacterial activity against Klebsiella pneumoniae ATCC 700603 incubated after 24 hrs by resazurin dye based broth microdilution assay; type: functional; conditions: Klebsiella pneumoniae, 700603, 24 h
[32] = tested on: Salmonella typhimurium; assay: Mutagenicity in Salmonella typhimurium TA98 assessed as increase in revertant colonies at 5 mg/ml in absence of Sprague-Dawley rat liver S9 fraction by Ames test relative to basal level; type: toxicity; conditions: salmonella enterica subsp. enterica serovar typhimurium; method in brief: as §1
[33] = tested on: Salmonella typhimurium; assay: Mutagenicity in Salmonella typhimurium TA98 assessed as increase in revertant colonies at 1.25 mg/ml in absence of Sprague-Dawley rat liver S9 fraction by Ames test relative to basal level; type: toxicity; conditions: salmonella enterica subsp. enterica serovar typhimurium; method in brief: as §1
[34] = tested on: Salmonella typhimurium; assay: Mutagenicity in Salmonella typhimurium TA98 assessed as increase in revertant colonies at 0.625 mg/ml in absence of Sprague-Dawley rat liver S9 fraction by Ames test relative to basal level; type: toxicity; conditions: salmonella enterica subsp. enterica serovar typhimurium; method in brief: as §1
[35] = tested on: Salmonella typhimurium; assay: Mutagenicity in Salmonella typhimurium TA100 assessed as increase in revertant colonies at 2.5 mg/ml in presence of Sprague-Dawley rat liver S9 fraction by Ames test relative to basal level; type: toxicity; conditions: salmonella enterica subsp. enterica serovar typhimurium; method in brief: as §1
[36] = tested on: Salmonella typhimurium; assay: Mutagenicity in Salmonella typhimurium TA98 assessed as increase in revertant colonies at 0.625 mg/ml in presence of Sprague-Dawley rat liver S9 fraction by Ames test relative to basal level; type: toxicity; conditions: salmonella enterica subsp. enterica serovar typhimurium; method in brief: as §1
[37] = tested on: Salmonella typhimurium; assay: Mutagenicity in Salmonella typhimurium TA100 assessed as increase in revertant colonies at 0.3125 mg/ml in absence of Sprague-Dawley rat liver S9 fraction by Ames test relative to basal level; type: toxicity; conditions: salmonella enterica subsp. enterica serovar typhimurium; method in brief: as §1
[38] = tested on: Salmonella typhimurium; assay: Mutagenicity in Salmonella typhimurium TA98 assessed as increase in revertant colonies at 0.3125 mg/ml in presence of Sprague-Dawley rat liver S9 fraction by Ames test relative to basal level; type: toxicity; conditions: salmonella enterica subsp. enterica serovar typhimurium; method in brief: as §1

CN(C)CCCN1CCN(c2nc3c(cc2F)c(=O)c(C(=O)O)cn3-c2ccc(F)cc2F)CC1
selectivity ratio [1]: 54
fold change (FC) [2]: 0
fold change (FC) [3]: 0
fold change (FC) [4]: 0
fold change (FC) [5]: 0
fold change (FC) [6]: 0
MIC90 [7]: 3.9 µg/mL (≈ 7.97 µM)
fold change (FC) [8]: 0
Activity [9]: Active
selectivity ratio [10]: 54
fold change (FC) [11]: 0
fold change (FC) [12]: 0
selectivity ratio [13]: 54
MIC90 [14]: 7.8 µg/mL (≈ 15.9 µM)
fold change (FC) [15]: 0
MIC90 [16]: 3.9 µg/mL (≈ 7.97 µM)
MIC90 [17]: 1.95 µg/mL (≈ 3.98 µM)
fold change (FC) [18]: 0
MIC90 [19]: 1.95 µg/mL (≈ 3.98 µM)
fold change (FC) [20]: 0
fold change (FC) [21]: 0
fold change (FC) [22]: 0
MIC90 [23]: 1.95 µg/mL (≈ 3.98 µM)
IC50 [24]: 440 µg/mL (≈ 899 µM)
inhibition [25]: Dose-dependent effect
fold change (FC) [26]: 0
MIC90 [27]: 7.8 µg/mL (≈ 15.9 µM)
fold change (FC) [28]: 0
fold change (FC) [29]: 0
fold change (FC) [30]: 0
MIC90 [31]: 7.8 µg/mL (≈ 15.9 µM)
fold change (FC) [32]: 0
fold change (FC) [33]: 0
fold change (FC) [34]: 0
fold change (FC) [35]: 0
fold change (FC) [36]: 0
fold change (FC) [37]: 0
fold change (FC) [38]: 0.11
